CAL PDZ FP-1 – CAL PDZ peptide-binding inhibitors, primary screen, biochemical, fluorescence polarization, Cer-tagged CAL PDZ, HTS | inhibition, % at 20 µM | Golgi-associated PDZ and coiled-coil motif-containing protein (Homo sapiens), Q9HD26 | purified CAL PDZ, TMR-peptide fluorescence polarization, 1 h | hit rate 0.02% among 330,000;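 active = highest replicate inhibition of at least 40%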;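 also: plate controls were DMSO neutral control wells for no effect and unlabeled competitor peptide control wells for full effect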
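material = purified tagged CAL PDZ domain construct (CerCALP) | buffer or medium = sodium phosphate/NaCl buffer pH 7.4 with TCEP, IgG, Thesit | reagent = TMR-labelled reporter peptide T*-PRC34 bound in PDZ groove | incubation = 1 h room-temperature incubation prior to read | measured by = fluorescence polarization (mP) | evaluation = percent inhibition from loss of millipolarization | control set = unlabelled peptide and DMSO controls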
ERp5 inh – inhibitors of ERp5-driven insulin aggregation, primary screen, biochemical, turbidity, absorbance 650 nm, single point; Protein disulfide-isomerase A6 (Homo sapiens), Q15084; 90 min; inhibition, % at 9.99 µM; hit rate 0.05% among 350,000;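 active = mean replicate inhibition above about 25%, with every replicate also reaching it, limit read from the data, passing the limit was not always enough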
CAL PDZ FP-2 – untagged CAL PDZ binding inhibitors, primary screen, biochemical, fluorescence polarization, HTS; purified CAL PDZ, TMR-peptide fluorescence polarization, 1 h; inhibition, % at 24.9 µM; hit rate 0.92% among 300,000; AID 602252, 2012;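 active = mean inhibition of at least 30% with at least half of replicates also reaching 30%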;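 also: 0% = DMSO neutral control and 100% = excess unlabeled competitor peptide PRC23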
Rin1-Abl PPI inh – inhibitors of Rin1-Abl protein binding, primary screen, biochemical, TR-FRET. hit rate 0.4% among 360,000. AID 588664, 2011. Tyrosine-protein kinase ABL1 (Homo sapiens) + Ras and Rab interactor 1 (Homo sapiens), …. inhibition, % at 7.35 µM; in the data active = inhibition above about 5%, passing the limit was not always enough
ERAP1 HTS inh – human ERAP1 aminopeptidase inhibitors, primary screen, biochemical, single point, plate reader; recombinant ERAP1, Leu-AMC fluorescence, 60 min; hit rate 0.15% among 340,000; AID 652197, 2013; inhibition, % at 10.7 µM; Endoplasmic reticulum aminopeptidase 1 (Homo sapiens), Q9NZ08;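 active = mean replicate inhibition of at least 30%, or all replicates individually reaching that 30% level; inactive = mean below 30% and not every replicate reaching it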;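 also: 0% = neutral control wells and 100% = L-leucinethiol positive control wells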
PDI turbidity – inhibitors of human PDI, primary screen, biochemical, turbidity, single point, plate reader; Protein disulfide-isomerase (Homo sapiens), P07237; PDI insulin aggregation turbidity, A650, 90 min; inhibition, % at 10 µM; hit rate 0.052% among 350,000;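 active = mean inhibition across replicates of 30% or more, whatever share of single replicates reach that level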
Target sequence (P07237 whole entry, looked up): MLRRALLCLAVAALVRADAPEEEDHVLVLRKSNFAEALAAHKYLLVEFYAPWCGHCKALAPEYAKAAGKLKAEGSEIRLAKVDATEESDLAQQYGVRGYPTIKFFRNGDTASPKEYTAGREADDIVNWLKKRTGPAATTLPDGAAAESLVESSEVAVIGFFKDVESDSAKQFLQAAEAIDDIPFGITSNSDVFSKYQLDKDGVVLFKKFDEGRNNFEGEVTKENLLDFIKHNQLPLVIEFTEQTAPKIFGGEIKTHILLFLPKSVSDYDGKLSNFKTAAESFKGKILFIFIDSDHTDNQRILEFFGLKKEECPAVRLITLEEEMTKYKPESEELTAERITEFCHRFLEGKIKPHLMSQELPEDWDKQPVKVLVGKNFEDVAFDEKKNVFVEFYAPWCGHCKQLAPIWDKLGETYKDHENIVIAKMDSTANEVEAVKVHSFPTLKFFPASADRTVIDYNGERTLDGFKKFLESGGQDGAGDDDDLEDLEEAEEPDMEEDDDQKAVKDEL
An asterisk follows results filed as active; nt = no result given. Rows were chosen to be rich in hits. Some 1.1% of all compounds tested hit in one or more screens of this group.

SMILES	CAL PDZ FP-1	ERp5 inh	CAL PDZ FP-2	Rin1-Abl PPI inh	ERAP1 HTS inh	PDI turbidity
CCN1C(=O)c2cccc3cccc1c23	-2	-1	-7	0	44*	1
C[C@H]1CN([C@@H](C)CO)C(=O)c2cc(N(C)C)ccc2O[C@H]1CN(C)Cc1ccc(Oc2ccccc2)cc1	nt	-4	nt	nt	2	nt
COc1ccc(CCNC(=O)C(=O)N/N=C/c2cccs2)cc1OC	-1	-3	78*	2	0	-7
COc1cccc(OCCCCN2CC(C)OC(C)C2)c1 (centres undefined)	-1	nt	42*	1	nt	2
COCC(=O)N(C)C[C@@H]1Oc2ncc(C#C[C@@H](C)O)cc2C(=O)N([C@H](C)CO)C[C@H]1C	nt	4	nt	nt	-2	nt
O=C(C[C@@H]1CC[C@H]2[C@@H](COC[C@H](O)CN2Cc2cc(F)ccc2F)O1)N[C@H]1CCN(Cc2ccccc2)C1	nt	-2	nt	nt	-2	nt
CCOC(=O)c1ccc(S(=O)(=O)NCC(C)(C)N2CCOCC2)cc1	1	-2	56*	-4	-2	-6
O=C(Cc1cccc2ccccc12)NC(=S)Nc1cccc(C(=O)O)c1	-1	-1	-4	-4	-21	2
CC(C)(C)c1nnc(NC(=O)Nc2ccc(Cl)cc2)s1	-1	-4	0	2	2	7
CC(C)(C)c1cc(C(F)(F)F)n2ncc(-c3ccccc3)c2n1	-3	-2	-3	1	0	-3
O=C(CN1CCC(n2nnc3cc(C(F)(F)F)ccc32)CC1)Nc1ccc2c(c1)OCCO2	0	nt	49*	1	nt	3
CCCc1cc(=O)oc2c(CN(CC)CC)c(O)c(Cl)cc12	-2	1	-1	-6	189*	9
O=c1oc2c(CN3CCOCC3)c(O)c(Cl)cc2c2c1CCCC2	1	4	2	0	12	-2
CCN1[C@@H]2c3ccc(-c4ccccc4OC)c(=O)n3C[C@@H]2[C@@H](CO)[C@@H]1C(=O)N(C)C	nt	6	nt	nt	1	nt
O=C(CN1CCN(S(=O)(=O)N2CCOCC2)CC1)Nc1ccc(Cl)c(Cl)c1	-4	0	-2	1	122*	7
CCC(=O)N1[C@@H](CO)[C@@H]2c3ccccc3N(S(=O)(=O)c3ccccc3C)C[C@@H]21	nt	1	nt	nt	3	nt
CN1C(=O)c2cc(NC(=O)c3ccc(F)c(F)c3)ccc2OC[C@@H]2O[C@H](CC(=O)N[C@H]3CCN(Cc4ccccc4)C3)CC[C@H]21	nt	-3	nt	nt	0	nt
Cc1noc(C)c1C(=O)OCC(=O)NCCc1ccc(Cl)cc1	-1	nt	2	3	nt	35*
CC(=O)NCCn1c(SCC(=O)NC2CCCCC2)nc2ccccc2c1=O	0	-2	3	0	0	-23
CC(NC(=O)COc1ccccc1)C(=O)N1CCN(c2ccc(F)cc2)CC1 (centres undefined)	0	5	73*	0	2	2
CCCCC(=O)NC(c1ccccc1OC)c1ccc2cccnc2c1O (centres undefined)	0	5	-2	2	1	-8
Cc1c(CCC(=O)O)c(=O)oc2cc3oc4c(c3cc12)CCCC4	-5	4	-7	2	23	1
O=C(CCl)Nc1nc(-c2ccco2)c(-c2ccco2)s1	-2	8	-1	-2	3	62*
C/C=C/c1ccc([C@@H]2[C@H](CO)N3C(=O)CN(S(=O)(=O)c4ccccc4)C[C@@H]23)cc1	nt	12	nt	nt	0	nt
COC(=O)c1ccc(Cn2nc(C)cc2C)cc1	nt	nt	112*	-1	nt	-2
SMILES	CAL PDZ FP-1	ERp5 inh	CAL PDZ FP-2	Rin1-Abl PPI inh	ERAP1 HTS inh	PDI turbidity
Cc1ccc2c(c1)c1ncnc(N3CCN(c4ccccc4)CC3)c1n2C	-1	nt	-3	0	nt	3
C[C@@H]1CN([C@@H](C)CO)C(=O)c2cccc(NS(=O)(=O)c3cccs3)c2O[C@@H]1CN(C)Cc1ccc(C(=O)Nc2ccccc2N)cc1	nt	0	nt	nt	-1	nt
COc1ccccc1-c1cccc(-c2nc(C(=O)Nc3nccs3)cc3c2[C@@H](CCO)N(C(=O)CC2CC2)C3)c1	nt	1	nt	nt	45*	nt
CCc1nnc(NS(=O)(=O)c2ccc(N)cc2)s1	0	0	-1	1	0	-1
COCCN(C(=O)CSc1ncn[nH]1)c1c(N)n(Cc2ccccc2)c(=O)[nH]c1=O	-1	-6	-1	3	57*	-1
CC(C)n1c(=O)[nH][nH]c1=S	nt	2	nt	1	85*	-2
Clc1cccc(Cl)c1CNCCCSc1ncccn1	-1	-5	6	-1	1	6
COc1ccc(NC(=O)Nc2cc(NC(=O)Nc3ccc(OC)cc3)c(C)nc2C)cc1	-1	3	-2	1	-6	-9
CCN1/C(=C/C=C/C=C/C=C/c2sc3ccccc3[n+]2CC)Sc2ccccc21	0	0	13	5	31*	-62
COc1ccc(N=Nc2ccc(N)nc2N)cc1	2	5	-3	-5	10	7
CCC(=O)Nc1cccc(NC(=O)c2ccc3c(c2)OCO3)c1	-1	nt	50*	1	nt	-5
O=C(Nc1ccccc1)[C@H]1[C@H](CO)[C@H]2Cn3c(cccc3=O)[C@H]2N1CC1CC1	nt	-1	nt	nt	2	nt
O=C(C[C@@H]1CC[C@@H]2[C@H](COC[C@H](O)CN2C(=O)c2cccnc2)O1)NCc1ccc(-c2ccccc2)cc1	nt	-1	nt	nt	-1	nt
O=C(COc1ccc(Cl)cc1)c1ccc(O)cc1O	-3	-1	55*	-3	13	-1
C[C@@H]1CN([C@H](C)CO)C(=O)c2cc(NC(=O)Nc3ccc(C(F)(F)F)cc3)ccc2O[C@@H](C)CCCCO[C@H]1CN(C)S(C)(=O)=O	nt	5	nt	nt	-3	nt
CC1CCCN(C(=O)COC(=O)/C=C/c2ccc(C(F)(F)F)cc2)C1 (centres undefined)	-1	-3	72*	0	2	1
Cc1ccc([C@@H]2CC=C(C(=O)O)[C@H](c3ccccc3)N2S(=O)(=O)c2ccc(C)cc2)cc1	-1	-2	50*	4	3	5
C=CCOc1ccc(Br)cc1CNCCO	-1	-1	98*	-2	3	-3
